From ChEMBL document CHEMBL1128523, “Non-peptide fibrinogen receptor antagonists. 7. Design and synthesis of a potent, orally active fibrinogen receptor antagonist” (J Med Chem, 1995)
Where a SMILES comes first, the peptide text is derived from it. Bridges are numbered along the chain shown (N, C = ends).

Key:
Homo sapiens [1] = species on record: Homo sapiens; assay: Concentration required to inhibit the rate of platelet aggregation by 50% was determined with human gel filtered platelets (GFP); type: functional
Method in brief: (§1)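 Light-transmittance aggregometry at 37 °C on human gel-filtered platelets (2 × 10^8 platelets/mL) with 0.1 mg/mL human fibrinogen and 1 mM CaCl2; 10 μM ADP added last to start aggregation.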

Canis familiaris [2] = assay: Ex vivo antiplatelet activity was assessed following oral administration at a dose of 1 mg/kg to dogs in the presence of 10 uM of collagen and 1 uM of epinephrine at 350 min; type: functional; conditions: Canis lupus familiaris
Method in brief: (§2)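 Four conscious mongrel dogs in slings, single oral 1.0 mg/kg crystalline solid in gelatin capsules; citrated venous blood (3.8% citrate) taken at baseline and 20–1440 min. PRP aggregation to ADP or collagen, each with 1 μM epinephrine, as % inhibition vs baseline. Mean ± SEM, n = 4.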

Canis familiaris [3] = assay: Ex vivo antiplatelet activity was assessed following oral administration at a dose of 1 mg/kg to dogs in the presence of […] and 1 uM of epinephrine at 70 min; type: functional; conditions: Canis lupus familiaris; method in brief: as §2
Canis familiaris [4] = assay: Ex vivo antiplatelet activity was assessed following oral administration at a dose of 1 mg/kg to dogs in the presence of 10 uM of ADP and 1 uM of epinephrine at 70 min; type: functional; conditions: Canis lupus familiaris; method in brief: as §2
Homo sapiens [5] = species on record: Homo sapiens; assay: Concentration required to inhibit platelet aggregation by 50%; type: functional; method in brief: as §1
Canis familiaris [6] = assay: Ex vivo antiplatelet activity was assessed following oral administration at a dose of 1 mg/kg to dogs in the presence of 10 uM of ADP and 1 uM of epinephrine at 0 min; type: functional; conditions: Canis lupus familiaris, 0 h; method in brief: as §2
Canis familiaris [7] = assay: Ex vivo antiplatelet activity was assessed following oral administration at a dose of 1 mg/kg to dogs in the presence of […] and 1 uM of epinephrine at 0 min; type: functional; conditions: Canis lupus familiaris, 0 h; method in brief: as §2
Canis familiaris [8] = assay: Ex vivo antiplatelet activity was assessed following oral administration at a dose of 1 mg/kg to dogs in the presence of 10 uM of ADP and 1 uM of epinephrine at 300 min; type: functional; conditions: Canis lupus familiaris, 5 h; method in brief: as §2
Canis familiaris [9] = assay: Ex vivo antiplatelet activity was assessed following oral administration at a dose of 1 mg/kg to dogs in the presence of 10 uM of ADP and 1 uM of epinephrine at 250 min; type: functional; conditions: Canis lupus familiaris; method in brief: as §2
Canis familiaris [10] = assay: Ex vivo antiplatelet activity was assessed following oral administration at a dose of 1 mg/kg to dogs in the presence of […] and 1 uM of epinephrine at 250 min; type: functional; conditions: Canis lupus familiaris; method in brief: as §2
[11] = In vitro concentration required to inhibit the rate of chimp platelet aggregation (in platelet rich plasma) by 50% was determined in presence of 10 ug/mL of collagen; type: functional; conditions: Pan troglodytes
Method in brief: (§3)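 PRP from blood spun at 150g for 5 min, count set to 200 000 cells/mm3 with PPP; 300 μL held 3 min at 37 °C before agonist. Aggregation read as % change in light transmission, PPP = 100%; inhibition relative to baseline response. Mean ± SE, n = 3–7.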

Canis familiaris [12] = assay: Ex vivo antiplatelet activity was assessed following oral administration at a dose of 1 mg/kg to dogs in the presence of […] and 1 uM of epinephrine at 1440 min; type: functional; conditions: Canis lupus familiaris, 24 h; method in brief: as §2
Homo sapiens [13] = species on record: Homo sapiens; assay: In vitro concentration required to inhibit the rate of human platelet aggregation (in platelet rich plasma) by 50% was determined in presence of 10 uM of ADP; type: functional; method in brief: as §3
Canis familiaris [14] = assay: Ex vivo antiplatelet activity was assessed following oral administration at a dose of 1 mg/kg to dogs in the presence of 10 uM of ADP and 1 uM of epinephrine at 350 min; type: functional; conditions: Canis lupus familiaris; method in brief: as §2
Homo sapiens [15] = species on record: Homo sapiens; assay: In vitro concentration required to inhibit the rate of human platelet aggregation (in platelet rich plasma) by 50% was determined in presence of 10 uM of epinephrine; type: functional; method in brief: as §3
Homo sapiens [16] = species on record: Homo sapiens; assay: In vitro concentration required to inhibit the rate of human platelet aggregation (in platelet rich plasma) by 50% was determined in presence of 10 ug/mL of collagen; type: functional; method in brief: as §3
Canis familiaris [17] = assay: Ex vivo antiplatelet activity was assessed following oral administration at a dose of 1 mg/kg to dogs in the presence of […] and 1 uM of epinephrine at 20 min; type: functional; conditions: Canis lupus familiaris; method in brief: as §2
Canis familiaris [18] = assay: Ex vivo antiplatelet activity was assessed following oral administration at a dose of 1 mg/kg to dogs in the presence of 10 uM of ADP and 1 uM of epinephrine at 200 min; type: functional; conditions: Canis lupus familiaris; method in brief: as §2
[19] = In vitro concentration required to inhibit the rate of chimp platelet aggregation (in platelet rich plasma) by 50% was determined in presence of 20 uM of ADP; type: functional; conditions: Pan troglodytes; method in brief: as §3
Canis familiaris [20] = species on record: Canis familiaris; assay: Whole blood platelet count was determined in 10e3/uL; type: functional, Canis lupus familiaris
Method in brief: (§4)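 Dogs given 1.0 mg/kg orally by capsule (n = 4); 1 mL citrated venous blood per time point (baseline to 1440 min) counted on an automated hematology analyzer; reported as 10^3/μL and Δ% from baseline, mean ± SEM.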

Canis familiaris [21] = species on record: Canis familiaris; assay: In vitro concentration required to inhibit the rate of dog platelet aggregation (in platelet rich plasma) by 50% was determined in presence of 10 ug/mL of collagen and 1 uM of epinephrine; type: functional; conditions: Canis lupus familiaris; method in brief: as §3
Canis familiaris [22] = assay: Ex vivo antiplatelet activity was assessed following oral administration at a dose of 1 mg/kg to dogs in the presence of 10 uM of collagen and 1 uM of epinephrine at 480 min; type: functional; conditions: Canis lupus familiaris, 8 h; method in brief: as §2
Canis familiaris [23] = assay: Ex vivo antiplatelet activity was assessed following oral administration at a dose of 1 mg/kg to dogs in the presence of […] and 1 uM of epinephrine at 200 min; type: functional; conditions: Canis lupus familiaris; method in brief: as §2
Canis familiaris [24] = assay: Ex vivo antiplatelet activity was assessed following oral administration at a dose of 1 mg/kg to dogs in the presence of 10 uM of ADP and 1 uM of epinephrine at 1440 min; type: functional; conditions: Canis lupus familiaris, 24 h; method in brief: as §2
Homo sapiens [25] = species on record: Homo sapiens; assay: In vitro concentration required to inhibit the rate of human platelet aggregation (in platelet rich plasma) by 50% was determined in presence of 0.5 U/mL of thrombin and 1 mM GPRP; type: functional; method in brief: as §3
Canis familiaris [26] = assay: Ex vivo antiplatelet activity was assessed following oral administration at a dose of 1 mg/kg to dogs in the presence of […] and 1 uM of epinephrine at 150 min; type: functional; conditions: Canis lupus familiaris, 2.5 h; method in brief: as §2
Canis familiaris [27] = assay: Ex vivo antiplatelet activity was assessed following oral administration at a dose of 1 mg/kg to dogs in the presence of 10 uM of ADP and 1 uM of epinephrine at 480 min; type: functional; conditions: Canis lupus familiaris, 8 h; method in brief: as §2
Canis familiaris [28] = assay: Ex vivo antiplatelet activity was assessed following oral administration at a dose of 1 mg/kg to dogs in the presence of 10 uM of ADP and 1 uM of epinephrine at 20 min; type: functional; conditions: Canis lupus familiaris; method in brief: as §2
Canis familiaris [29] = assay: Ex vivo antiplatelet activity was assessed following oral administration at a dose of 1 mg/kg to dogs in the presence of 10 uM of collagen and 1 uM of epinephrine at 40 min; type: functional; conditions: Canis lupus familiaris; method in brief: as §2
Canis familiaris [30] = assay: Ex vivo antiplatelet activity was assessed following oral administration at a dose of 1 mg/kg to dogs in the presence of 10 uM of ADP and 1 uM of epinephrine at 40 min; type: functional; conditions: Canis lupus familiaris; method in brief: as §2
Canis familiaris [31] = species on record: Canis familiaris; assay: Whole blood platelet count was determined as delta% from baseline; type: functional, Canis lupus familiaris; method in brief: as §4
Canis familiaris [32] = assay: Ex vivo antiplatelet activity was assessed following oral administration at a dose of 1 mg/kg to dogs in the presence of […] and 1 uM of epinephrine at 300 min; type: functional; conditions: Canis lupus familiaris, 5 h; method in brief: as §2
Canis familiaris [33] = assay: Ex vivo antiplatelet activity was assessed following oral administration at a dose of 1 mg/kg to dogs in the presence of 10 uM of ADP and 1 uM of epinephrine at 150 min; type: functional; conditions: Canis lupus familiaris, 2.5 h; method in brief: as §2
Canis familiaris [34] = assay: Ex vivo antiplatelet activity was assessed following oral administration at a dose of 1 mg/kg to dogs in the presence of 10 uM of collagen and 1 uM of epinephrine at 90 min; type: functional; conditions: Canis lupus familiaris, 1.5 h; method in brief: as §2
Canis familiaris [35] = species on record: Canis familiaris; assay: In vitro concentration required to inhibit the rate of dog platelet aggregation (in platelet rich plasma) by 50% was determined in presence of 10 uM of ADP and 1 uM of epinephrine; type: functional; conditions: Canis lupus familiaris; method in brief: as §3
Canis familiaris [36] = assay: Ex vivo antiplatelet activity was assessed following oral administration at a dose of 1 mg/kg to dogs in the presence of 10 uM of ADP and 1 uM of epinephrine at 90 min; type: functional; conditions: Canis lupus familiaris, 1.5 h; method in brief: as §2

## O=C(O)CCNC(=O)CN1CCC[C@@H](CCC2CCNCC2)C1=O
Homo sapiens [1]
  IC50: 83 nM

## O=C(O)CCNC(=O)CNC(=O)CCCC1CCNCC1
Homo sapiens [1]
  IC50: 8400 nM

## C[C@@H](CC(=O)O)NC(=O)CN1CCC[C@@H](CCC2CCNCC2)C1=O
Homo sapiens [1]
  IC50: 7800 nM

## C[C@H](CC(=O)O)NC(=O)CN1CCC[C@@H](CCC2CCNCC2)C1=O
Canis familiaris [2]
  inhibition in vivo at 1 mg/kg: 54%
Canis familiaris [3]
  inhibition in vivo at 1 mg/kg: 79%
Canis familiaris [4]
  inhibition in vivo at 1 mg/kg: 93%
Homo sapiens [5]
  IC50: 32 nM
Canis familiaris [6]
  inhibition in vivo at 1 mg/kg: 0%
Canis familiaris [7]
  inhibition in vivo at 1 mg/kg: 0%
Canis familiaris [8]
  inhibition in vivo at 1 mg/kg: 91%
Canis familiaris [9]
  inhibition in vivo at 1 mg/kg: 90%
Canis familiaris [10]
  inhibition in vivo at 1 mg/kg: 72%
[11]
  IC50: 40 nM
Canis familiaris [12]
  inhibition in vivo at 1 mg/kg: 3%
Homo sapiens [13]
  IC50: 23 nM
Homo sapiens [1]
  IC50: 32 nM
Canis familiaris [14]
  inhibition in vivo at 1 mg/kg: 81%
Homo sapiens [15]
  IC50: 36 nM
Homo sapiens [16]
  IC50: 67 nM
Canis familiaris [17]
  inhibition in vivo at 1 mg/kg: 48%
Canis familiaris [18]
  inhibition in vivo at 1 mg/kg: 94%
[19]
  IC50: 42 nM
Canis familiaris [20]
  Platelet count: 322000 µL⁻¹
Canis familiaris [21]
  IC50: 40 nM
Canis familiaris [22]
  inhibition in vivo at 1 mg/kg: 31%
Canis familiaris [23]
  inhibition in vivo at 1 mg/kg: 78%
Canis familiaris [24]
  inhibition in vivo at 1 mg/kg: 2%
Homo sapiens [25]
  IC50: 27 nM
Canis familiaris [26]
  inhibition in vivo at 1 mg/kg: 94%
Canis familiaris [27]
  inhibition in vivo at 1 mg/kg: 63%
Canis familiaris [28]
  inhibition in vivo at 1 mg/kg: 50%
Canis familiaris [29]
  inhibition in vivo at 1 mg/kg: 79%
Canis familiaris [30]
  inhibition in vivo at 1 mg/kg: 86%
Canis familiaris [31]
  Delta: -0.5% [middle of 10 runs]
Canis familiaris [32]
  inhibition in vivo at 1 mg/kg: 67%
Canis familiaris [33]
  inhibition in vivo at 1 mg/kg: 96%
Canis familiaris [34]
  inhibition in vivo at 1 mg/kg: 75%
Canis familiaris [35]
  IC50: 41 nM
Canis familiaris [36]
  inhibition in vivo at 1 mg/kg: 96%

## CC(=O)N[C@H]1CSSC[C@@H](C(=O)O)NC(=O)[C@H](CC(=O)O)NC(=O)CNC(=O)[C@H](CCCN=C(N)N)NC1=O (Ac-CRGDC-OH; disulfide 1-5)
Homo sapiens [1]
  IC50: 680 nM
